Data from ChEMBL document CHEMBL5352422, “Development of l-Dopa-containing diketopiperazines as blood-brain barrier shuttle” (Eur J Med Chem, 2022).
Activity calls are given as the source filed them. The rule behind the calls is not given here. Where a SMILES comes first, the peptide text is derived from it. [ ]: non-standard residue; d: D form. Dopa = N[C@@H](Cc1ccc(O)c(O)c1)C(=O)O

How the values were obtained:
[1] = Apparent permeability of the compound across apical side to basolateral side in human Caco-2 cells measured upto 180 mins by HPLC analysis; format: ADME, cell-based
[2] = Effective permeability of compound at 500 uM incubated for 18 hrs by […] method; format: ADME; details: read-out: Peff
How it was run: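 PAMPA-BBB: donor contained compound at 500 µM final in PBS pH 7.4 with 20% v/v MeOH. Incubated 18 h. Donor and acceptor concentrations measured by HPLC; effective permeability Pe (cm/s) calculated.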

PC-12 [3] = assay: Inhibition of MPP+ induced GSH level in rat PC-12 cells at 50 uM preincubated with compound for 24 hrs followed by MPP+ treatment for 24 hrs by DTNB reagent based analysis; format: functional, cell-based; details: time 48.0 hrs
PC-12 [4] = assay: Inhibition of MPP+ induced ROS production in rat PC-12 cells at 50 uM preincubated with compound for 24 hrs followed by MPP+ treatment for 24 hrs by DCFH-DA staining based fluorescence method; format: functional, cell-based; details: time 48.0 hrs
PC-12 [5] = assay: Upregulation of xCT expression in MPP+ induced rat PC-12 cells at 50 nM pretreated with compound for 24 hrs followed by MPP+ stimulation and measured after 6 hrs; format: functional, cell-based; details: time 30.0 hrs
PC-12 [6] = assay: Upregulation of Gpx expression in MPP+ induced rat PC-12 cells at 50 nM pretreated with compound for 24 hrs followed by MPP+ stimulation and measured after 6 hrs; format: functional, cell-based; details: time 30.0 hrs

For `COC(=O)[C@H](Cc1ccc(O)c(O)c1)NC(=O)[C@H](CCSC)NC(C)=O` (Ac-Met-[Dopa]-OMe), which Papp A→B at 3 h [1] is on record?
Its Papp A→B at 3 h is 3.5 ×10⁻⁶ cm/s.

What about the Papp at 18 h, 500 µM [2] of the same compound?
The Papp at 18 h, 500 µM was 1.42 ×10⁻⁶ cm/s.

What does the source list for `N[C@@H](Cc1ccc(O)c(O)c1)C(=O)O` [LEVODOPA]?
inhibition (PC-12 [3]): inactive; inhibition (PC-12 [4]): Active; Papp A→B at 3 h [1]: 0.82 ×10⁻⁶ cm/s; Activity (PC-12 [5]): Active; Papp at 18 h, 500 µM [2]: 0.75 ×10⁻⁶ cm/s; Activity (PC-12 [6]): Active

Which Papp A→B at 3 h [1] does the source give for `COCCc1ccc(OCC(O)CNC(C)C)cc1` (stereo not given) [METOPROLOL] here?
The Papp A→B at 3 h was 27.4 ×10⁻⁶ cm/s.

For `NC(=O)N1c2ccccc2C=Cc2ccccc21` [CARBAMAZEPINE], which Papp A→B at 3 h [1] is on record?
Its Papp A→B at 3 h is 50.3 ×10⁻⁶ cm/s.
